Experimental data: ChEMBL document CHEMBL1134691, “3-Phenyl-5-acyloxymethyl-2H,5H-furan-2-ones: synthesis and biological activity of a novel group of potential antifungal drugs” (2001)
In brackets after ≈: the same amount, converted by molar mass.

How the values were obtained:
Candida parapsilosis [1] = experiment: Inhibition of Candida parapsilosis ATCC 22019 growth for 48 hours in vitro.; format: functional; details: Lodderomyces parapsilosis, ATCC 22019, 48 h; read-out: MIC
Outline: (§1)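 NCCLS M27-A broth microdilution in RPMI 1640 with L-glutamine and 0.165 M MOPS, pH 7.0. Isolates kept on Sabouraud dextrose agar. Inoculum 5 × 10^3 cfu/mL final. Compounds were diluted in DMSO (≤2% final) and tested in 2-fold dilutions of 1000–0.24 µmol/L. Incubation at 35 °C, OD540 read at 24 and 48 h. MIC = 80% growth inhibition versus control; assays run twice in duplicate.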

Candida parapsilosis [2] = experiment: Inhibition of Candida parapsilosis ATCC 22019 growth for 24 hours in vitro.; format: functional; details: Lodderomyces parapsilosis, ATCC 22019, 24 h; read-out: MIC; outline: as §1
Candida tropicalis [3] = experiment: Inhibition of Candida tropicalis 156 growth for 24 hours in vitro.; format: functional; details: Candida tropicalis, 24 h; read-out: MIC; outline: as §1
[4] = Inhibition of Trichophyton mentagrophytes 445 growth for 120 hours in vitro.; format: functional, Arthroderma benhamiae; details: Trichophyton benhamiae, 120 h; read-out: MIC
Outline: (§2)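 Dermatophyte grown in MOPS-buffered (0.165 M, pH 7.0) RPMI 1640 containing L-glutamine, in an M27-A microdilution format. Inoculum 5 × 10^3 cfu/mL final. Compounds from DMSO stocks (≤2% final), 2-fold dilutions 1000–0.24 µmol/L. Incubated at 35 °C, growth judged visually at 72 and 120 h. MIC endpoint is 80% inhibition relative to control; measured twice in duplicate.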

Candida albicans [5] = experiment: Inhibition of Candida albicans ATCC 90028 for 48 hours in vitro.; format: functional; details: Candida albicans, ATCC 90028, 48 h; read-out: MIC; outline: as §1
Trichosporon beigelii [6] = experiment: Inhibition of Trichosporon beigelli 1188 for 24 hours in vitro.; format: functional; details: Trichosporon beigelii, 24 h; read-out: MIC
Outline: (§3)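 Microdilution following NCCLS M27-A. Medium: RPMI 1640 with L-glutamine, 0.165 M MOPS, pH 7.0. Final inoculum 5 × 10^3 cfu/mL. Compounds dissolved in DMSO, final ≤2%, serially halved from 1000 to 0.24 µmol/L. Incubated at 35 °C and read at 24 and 48 h. MIC defined as 80% inhibition of control growth; run twice in duplicate.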

Lichtheimia corymbifera [7] = experiment: In vitro inhibition of Absidia corymbifera 272 growth for 48 hours.; format: functional; details: Lichtheimia corymbifera, 48 h; read-out: MIC
Outline: (§4)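 Filamentous isolates tested by microdilution per NCCLS M27-A in RPMI 1640 plus L-glutamine, buffered with 0.165 M MOPS to pH 7.0. Final inoculum 5 × 10^3 cfu/mL. Compounds in DMSO (final ≤2%), 2-fold series over 1000–0.24 µmol/L. Plates held at 35 °C and read visually after 24 and 48 h. MIC taken as 80% inhibition of control growth; determined twice in duplicate.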

Candida tropicalis [8] = experiment: Inhibition of Candida tropicalis 156 growth for 48 hours in vitro.; format: functional; details: Candida tropicalis, 48 h; read-out: MIC; outline: as §1
Aspergillus fumigatus [9] = experiment: Inhibition of Aspergillus fumigatus 231 growth for 48 hours in vitro.; format: functional; details: Aspergillus fumigatus, 48 h; read-out: MIC; outline: as §4
Candida albicans [10] = experiment: Inhibition of Candida albicans ATCC 90028 for 24 hours in vitro.; format: functional; details: Candida albicans, ATCC 90028, 24 h; read-out: MIC; outline: as §1
Trichosporon beigelii [11] = experiment: Inhibition of Trichosporon beigelli 1188 for 48 hours in vitro.; format: functional; details: Trichosporon beigelii, 48 h; read-out: MIC; outline: as §3
Pichia kudriavzevii [12] = experiment: Inhibition of Candida krusei ATCC 6258 growth for 24 hours in vitro.; format: functional; details: Pichia kudriavzevii, ATCC 6258, 24 h; read-out: MIC; outline: as §1
Candida albicans [13] = experiment: Inhibition of Candida albicans ATCC 44859 growth for 48 hours in vitro.; format: functional; details: Candida albicans, ATCC 44859, 48 h; read-out: MIC; outline: as §1
Clavispora lusitaniae [14] = experiment: Inhibition of Candida lusitaniae 2446/I growth for 24 hours in vitro.; format: functional; details: Clavispora lusitaniae, 24 h; read-out: MIC; outline: as §1
[15] = Inhibition of Trichophyton mentagrophytes 445 growth for 72 hours in vitro.; format: functional, Arthroderma benhamiae; details: Trichophyton benhamiae, 72 h; read-out: MIC; outline: as §2
Nakaseomyces glabratus [16] = experiment: Inhibition of Candida glabrata 20/I growth for 48 hours in vitro.; format: functional; details: Nakaseomyces glabratus, 48 h; read-out: MIC; outline: as §1
Pichia kudriavzevii [17] = experiment: Inhibition of Candida krusei ATCC 6258 growth for 48 hours in vitro.; format: functional; details: Pichia kudriavzevii, ATCC 6258, 48 h; read-out: MIC; outline: as §1
Aspergillus fumigatus [18] = experiment: Inhibition of Aspergillus fumigatus 231 growth for 24 hours in vitro.; format: functional; details: Aspergillus fumigatus, 24 h; read-out: MIC; outline: as §4
Pichia kudriavzevii [19] = experiment: Inhibition of Candida krusei E28 growth for 24 hours in vitro.; format: functional; details: Pichia kudriavzevii, 24 h; read-out: MIC; outline: as §1
Nakaseomyces glabratus [20] = experiment: Inhibition of Candida glabrata 20/I growth for 24 hours in vitro.; format: functional; details: Nakaseomyces glabratus, 24 h; read-out: MIC; outline: as §1
Pichia kudriavzevii [21] = experiment: Inhibition of Candida krusei E28 growth for 48 hours in vitro.; format: functional; details: Pichia kudriavzevii, 48 h; read-out: MIC; outline: as §1
Candida albicans [22] = experiment: Inhibition of Candida albicans ATCC 44859 growth for 24 hours in vitro.; format: functional; details: Candida albicans, ATCC 44859, 24 h; read-out: MIC; outline: as §1
Clavispora lusitaniae [23] = experiment: Inhibition of Candida lusitaniae 2446/I growth for 48 hours in vitro.; format: functional; details: Clavispora lusitaniae, 48 h; read-out: MIC; outline: as §1
Lichtheimia corymbifera [24] = experiment: In vitro inhibition of Absidia corymbifera 272 growth for 24 hours.; format: functional; details: Lichtheimia corymbifera, 24 h; read-out: MIC; outline: as §4

Row | SMILES | MIC (Candida parapsilosis [1]) [µM] | MIC (Candida parapsilosis [2]) [µM] | MIC (Candida tropicalis [3]) [µM] | MIC [4] [µM] | MIC (Candida albicans [5]) [µM] | MIC (Trichosporon beigelii [6]) [µM] | MIC (Lichtheimia corymbifera [7]) [µM] | MIC (Candida tropicalis [8]) [µM] | MIC (Aspergillus fumigatus [9]) [µM] | MIC (Candida albicans [10]) [µM] | MIC (Trichosporon beigelii [11]) [µM] | MIC (Pichia kudriavzevii [12]) [µM] | MIC (Candida albicans [13]) [µM] | MIC (Clavispora lusitaniae [14]) [µM] | MIC [15] [µM] | MIC (Nakaseomyces glabratus [16]) [µM] | MIC (Pichia kudriavzevii [17]) [µM] | MIC (Aspergillus fumigatus [18]) [µM] | MIC (Pichia kudriavzevii [19]) [µM] | MIC (Nakaseomyces glabratus [20]) [µM] | further results
1 | OC(Cn1cncn1)(Cn1cncn1)c1ccc(F)cc1F [FLUCONAZOLE] | 4 (≈ 1.23 µg/mL) | 2 (≈ 0.613 µg/mL) | 0.5 (≈ 0.153 µg/mL) | 16 (≈ 4.9 µg/mL) | 1 (≈ 0.306 µg/mL) | 1 (≈ 0.306 µg/mL) | > 128 | > 128 | > 128 | 0.25 (≈ 0.0766 µg/mL) | 2 (≈ 0.613 µg/mL) | 32 (≈ 9.8 µg/mL) | 0.5 (≈ 0.153 µg/mL) | 1 (≈ 0.306 µg/mL) | 8 (≈ 2.45 µg/mL) | 16 (≈ 4.9 µg/mL) | 64 (≈ 19.6 µg/mL) | > 128 | 16 (≈ 4.9 µg/mL) | 4 (≈ 1.23 µg/mL) | MIC (Pichia kudriavzevii [21]): 32 µM (≈ 9.8 µg/mL); MIC (Candida albicans [22]): 0.25 µM (≈ 0.0766 µg/mL); MIC (Clavispora lusitaniae [23]): 1 µM (≈ 0.306 µg/mL); MIC (Lichtheimia corymbifera [24]): > 128 µM
2 | CC(=O)OCC1C=C(c2ccc(Br)cc2)C(=O)O1 (stereo not drawn) | 7.81 (≈ 2.43 µg/mL) | 7.81 (≈ 2.43 µg/mL) | 7.81 (≈ 2.43 µg/mL) | 1.95 (≈ 0.607 µg/mL) | 3.91 (≈ 1.22 µg/mL) | 3.91 (≈ 1.22 µg/mL) | 15.6 (≈ 4.86 µg/mL) | 15.6 (≈ 4.86 µg/mL) | 3.91 (≈ 1.22 µg/mL) | 1.95 (≈ 0.607 µg/mL) | 7.81 (≈ 2.43 µg/mL) | 3.91 (≈ 1.22 µg/mL) | 1.95 (≈ 0.607 µg/mL) | 1.95 (≈ 0.607 µg/mL) | 1.95 (≈ 0.607 µg/mL) | 1.95 (≈ 0.607 µg/mL) | 7.81 (≈ 2.43 µg/mL) | 0.98 (≈ 0.305 µg/mL) | 3.91 (≈ 1.22 µg/mL) | 0.98 (≈ 0.305 µg/mL) | MIC (Pichia kudriavzevii [21]): 7.81 µM (≈ 2.43 µg/mL); MIC (Candida albicans [22]): < 0.98 µM; MIC (Clavispora lusitaniae [23]): 3.91 µM (≈ 1.22 µg/mL); MIC (Lichtheimia corymbifera [24]): 7.81 µM (≈ 2.43 µg/mL)
